Data published in ChEMBL document CHEMBL4428038, “Overcoming chloroquine resistance in malaria: Design, synthesis and structure-activity relationships of novel chemoreversal agents” (Eur J Med Chem, 2016).
≈ marks a conversion by molar mass, not a printed value. Calls of active or inactive are those of the source. No cut-off for these calls is given here.

What was measured:
Plasmodium falciparum [1] = test: Intrinsic antimalarial activity against chloroquine-resistant Plasmodium falciparum NHP4559 harboring CRT K76T mutant assessed as reduction in parasite viability at 500 nM; format: functional, organism-based
Plasmodium falciparum [2] = test: Potentiation of chloroquine-induced antimalarial activity against chloroquine-sensitive Plasmodium falciparum HB3 isolate MRA-155 assessed as reduction in chloroquine IC50 at 500 nM relative to chloroquine alone; format: functional
[3] = tested on: T1, Chloroquine resistance transporter (Plasmodium falciparum), Q9N623 [K76T]; test: Inhibition of CRT K76T mutant in chloroquine-resistant Plasmodium falciparum NHP4559 assessed as reversal of chloroquine resistance by measuring reduction in chloroquine IC50 at 500 nM relative to chloroquine alone
T1 sequence (whole entry): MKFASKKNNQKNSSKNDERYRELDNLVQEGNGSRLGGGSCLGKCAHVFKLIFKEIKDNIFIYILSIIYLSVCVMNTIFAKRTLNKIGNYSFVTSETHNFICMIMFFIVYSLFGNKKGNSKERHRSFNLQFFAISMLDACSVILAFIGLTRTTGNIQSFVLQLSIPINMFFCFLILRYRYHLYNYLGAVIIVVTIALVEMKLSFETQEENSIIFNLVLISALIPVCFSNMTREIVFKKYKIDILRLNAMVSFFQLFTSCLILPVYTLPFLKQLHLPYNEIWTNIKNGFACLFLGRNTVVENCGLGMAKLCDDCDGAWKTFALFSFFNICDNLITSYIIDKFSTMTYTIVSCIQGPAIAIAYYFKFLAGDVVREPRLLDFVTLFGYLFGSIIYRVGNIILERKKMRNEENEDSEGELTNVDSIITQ

[4] = Permeability of compound incubated for 16 hrs at pH 7.4 by PAMPA; format: ADME; details: read-out: Peff
Plasmodium falciparum [5] = test: Intrinsic antimalarial activity against intermediate chloroquine-resistant Plasmodium falciparum 7G8 isolate MRA-154 harboring CRT SVMNT haplotype mutant assessed as reduction in parasite viability at 500 nM; format: functional, organism-based
[6] = tested on: T1, Chloroquine resistance transporter (Plasmodium falciparum), Q9N623 [K76T]; test: Inhibition of CRT K76T mutant in chloroquine/artemisinin-resistant Plasmodium falciparum ARS233 assessed as reversal of chloroquine resistance by measuring reduction in chloroquine IC50 at 500 nM relative to chloroquine alone
[7] = Permeability of compound incubated for 6 hrs at pH 7.4 by PAMPA; format: ADME; details: read-out: Peff
[8] = Aqueous kinetic solubility of compound in pH 7.4 solution incubated for 24 hrs; format: physicochemical; details: for solubility kinetic at 24 h: aqueous solution pH 7.4, pH 7.4, read-out: Kinetic_solubility
[9] = tested on: Plasmodium falciparum 7G8; test: Inhibition of CRT SVMNT haplotype mutant in intermediate chloroquine-resistant Plasmodium falciparum 7G8 isolate MRA-154 t assessed as reversal of chloroquine resistance by measuring reduction in chloroquine IC50 at 500 nM relative to chloroquine alone
Plasmodium falciparum [10] = test: Intrinsic antimalarial activity against chloroquine/artemisinin-resistant Plasmodium falciparum NHP4773 harboring CRT K76T mutant assessed as reduction in parasite viability at 500 nM; format: functional, organism-based
[11] = tested on: T1, Chloroquine resistance transporter (Plasmodium falciparum), Q9N623 [K76T]; test: Inhibition of CRT K76T mutant in chloroquine-resistant Plasmodium falciparum Dd2 isolate MRA-156 assessed as reversal of chloroquine resistance by measuring reduction in chloroquine IC50 at 500 nM relative to chloroquine alone
[12] = Inhibition of CRT CVIET haplotype mutant in Plasmodium falciparum K1 isolate MRA-159 infected in erythrocytes assessed as reversal of chloroquine resistance by measuring reduction in chloroquine IC50 by Hoechst 33342 staining based flow cytometry; format: cell-based
Procedure, shortened: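 Chloroquine IC50 was determined in the presence of a fixed 500 nM chemoreversal agent, against chloroquine alone. The RMI is the ratio of chloroquine IC50 with agent to chloroquine IC50 alone. Mean of n = 3; two-tailed t test versus chloroquine without agent.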

[13] = Resistance index, ratio of chloroquine IC50 for chloroquine-resistant Plasmodium falciparum K1 isolate MRA-159 CRT CVIET haplotype mutant to chloroquine IC50 for chloroquine-sensitive Plasmodium falciparum 3D7 isolate MRA-102 at 500 nM
Procedure, shortened: (§1)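 Chloroquine IC50 was measured with the chemoreversal agent fixed at 500 nM in K1 or 7G8 and in sensitive 3D7 (means, n = 3). The resistance ratio is the chloroquine IC50 in K1 or 7G8 divided by the chloroquine IC50 in 3D7.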

Plasmodium falciparum [14] = test: Intrinsic antimalarial activity against chloroquine-sensitive Plasmodium falciparum HB3 isolate MRA-155 assessed as reduction in parasite viability at 500 nM; format: functional, organism-based
Plasmodium falciparum K1 [15] = test: Inhibition of CRT CVIET haplotype mutant in chloroquine-resistant Plasmodium falciparum K1 isolate MRA-159 assessed as reversal of chloroquine resistance by measuring reduction in chloroquine IC50 at 500 nM relative to chloroquine alone
[16] = tested on: T1, Chloroquine resistance transporter (Plasmodium falciparum), Q9N623 [K76T]; test: Inhibition of CRT K76T mutant in chloroquine/artemisinin-resistant Plasmodium falciparum NHP4773 assessed as reversal of chloroquine resistance by measuring reduction in chloroquine IC50 at 500 nM relative to chloroquine alone
Plasmodium falciparum [17] = test: Intrinsic antimalarial activity against chloroquine-sensitive Plasmodium falciparum 3D7 isolate MRA-102 assessed as reduction in parasite viability at 500 nM; format: functional, organism-based
[18] = tested on: T1, Chloroquine resistance transporter (Plasmodium falciparum), Q9N623 [K76T]; test: Inhibition of CRT K76T mutant in chloroquine/artemisinin-resistant Plasmodium falciparum ARS272 assessed as reversal of chloroquine resistance by measuring reduction in chloroquine IC50 at 500 nM relative to chloroquine alone
Plasmodium falciparum [19] = test: Intrinsic antimalarial activity against chloroquine/artemisinin-resistant Plasmodium falciparum ARS233 harboring CRT K76T mutant assessed as reduction in parasite viability at 500 nM; format: functional, organism-based
Plasmodium falciparum [20] = test: Intrinsic antimalarial activity against chloroquine/artemisinin-resistant Plasmodium falciparum ARS272 harboring CRT K76T mutant assessed as reduction in parasite viability at 500 nM; format: functional, organism-based
[21] = Resistance index, ratio of chloroquine IC50 for intermediate chloroquine-resistant Plasmodium falciparum 7G8 isolate MRA-154 CRT SVMNT haplotype mutant to chloroquine IC50 for chloroquine-sensitive Plasmodium falciparum 3D7 isolate MRA-102 at 500 nM; procedure, shortened: as §1
Plasmodium falciparum [22] = test: Intrinsic antimalarial activity against chloroquine-resistant Plasmodium falciparum K1 isolate MRA-159 harboring CRT CVIET haplotype mutant assessed as reduction in parasite viability at 500 nM; format: functional, organism-based
Plasmodium falciparum K1 [23] = test: Inhibition of CRT CVIET haplotype mutant in Plasmodium falciparum K1 isolate MRA-159 infected in erythrocytes assessed as chloroquine-coumarin probe accumulation at 10 uM after 10 hrs by Hoechst 33342 staining based flow cytometry (reference value: 35.57 +/- 3.84%); format: cell-based; set-up: scale not given: the % may be the effect or the level left
Procedure, shortened: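 Infected erythrocyte cultures at 2.5% hematocrit and 7–12% parasitemia, synchronized to late-ring/early-trophozoite stage, were incubated with chloroquine-coumarin probe plus test agent for 10 h at 37 C. Cells were then washed, resuspended in PBS and read by flow cytometry (405 nm excitation, 450/50 filter). Hoechst-stained duplicate wells set parasitemia. Uptake = % infected erythrocytes fluorescent. Controls: PBS (negative), desipramine and parent compound (positive). ≥3 independent experiments; mean ± SEM.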

Plasmodium falciparum [24] = test: Intrinsic antimalarial activity against chloroquine-resistant Plasmodium falciparum Dd2 isolate MRA-156 harboring CRT K76T mutant assessed as reduction in parasite viability at 500 nM; format: functional, organism-based
Plasmodium falciparum [25] = test: Potentiation of chloroquine-induced antimalarial activity against chloroquine-sensitive Plasmodium falciparum 3D7 isolate MRA-102 assessed as reduction in chloroquine IC50 at 500 nM relative to chloroquine alone; format: functional
[26] = Therapeutic index, ratio of IC50 for TAMH to EC50 for chloroquine-resistant Plasmodium falciparum K1 isolate MRA-159 CRT CVIET haplotype mutant; format: toxicity; details: mouse, TAMH cells; read-out: Ratio IC50/EC50
Procedure, shortened: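 Host-cell IC50 was measured by ATP-luminescence viability assay in TAMH hepatocytes (mean of n = 4 independent determinations) or AC10 cardiomyocytes. Each IC50 was divided by the K1 EC50, the concentration of chemoreversal agent that halves the chloroquine concentration needed for 50% parasite inhibition.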

TAMH = test: Cytotoxicity against TAMH assessed as reduction in cell viability by CellTiter-Glo assay; format: cell-based; details: Mus musculus
Procedure, shortened: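 For TAMH (hepatocyte line) and AC10 (cardiomyocyte line), viability was read by ATP luminescence (CellTiter-Glo), and the value reported is IC50.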

Row | Compound | Activity (Plasmodium falciparum [1]) | Ratio IC50 (Plasmodium falciparum [2]) | Ratio IC50 [3] | Activity (Plasmodium falciparum [5]) | Ratio IC50 [6] | Ratio IC50 [9] | Activity (Plasmodium falciparum [10]) | Ratio IC50 [11] | EC50 [12] | Ratio IC50 [13] | Activity (Plasmodium falciparum [14]) | Ratio IC50 (Plasmodium falciparum K1 [15]) | Ratio IC50 [16] | Activity (Plasmodium falciparum [17]) | Ratio IC50 [18] | Activity (Plasmodium falciparum [19]) | Activity (Plasmodium falciparum [20]) | Ratio IC50 [21] | Activity (Plasmodium falciparum [22]) | Activity (Plasmodium falciparum K1 [23]) | also measured
1 | CN(C)C(=O)C(CCN1CCC(O)(c2ccc(Cl)cc2)CC1)(c1ccccc1)c1ccccc1 [LOPERAMIDE] | inactive | 1.04 | 0.79 | inactive | 0.64 | 0.59 | inactive | 0.82 | 0.685 µM | 14 | inactive | 0.74 | 0.64 | inactive | 0.75 | inactive | inactive | 3.4 | inactive | 87.6% | Papp at 16 h [4]: 125 nm/s; Papp at 6 h [7]: 160 nm/s; Kinetic_solubility ([8]; buffer, pH 7.4, 24 h): 0.41 mg/mL; Activity (Plasmodium falciparum [24]): inactive; Ratio IC50 (Plasmodium falciparum [25]): 1.08
2 | CN1CCN(C2Cc3ccccc3Sc3ccc(Cl)cc32)CC1 (stereo not given) [CLOROTEPINE] | inactive | 1.04 | 1.09 | inactive | 0.87 | 1.12 | inactive | 0.98 | 1.27 µM | 18.1 | inactive | 0.94 | 0.87 | inactive | 1.05 | inactive | inactive | 6.4 | inactive | 82.8% | solubility kinetic at 24 h [8]: 0.0349 mg/mL (≈ 101 µM); Activity (Plasmodium falciparum [24]): inactive; Ratio IC50 (Plasmodium falciparum [25]): 1.07
3 | Ic1ccccc1CN[C@@H]1C2CCN(CC2)[C@@H]1C(c1ccccc1)c1ccccc1 | inactive | 1.09 | 0.28 | inactive | 0.2 | 0.59 | inactive | 0.37 | 0.098 µM | 5 | inactive | 0.26 | 0.27 | inactive | 0.26 | inactive | inactive | 3.4 | inactive | 80.5% | Papp at 16 h [4]: 82.4 nm/s; Papp at 6 h [7]: 104 nm/s; solubility kinetic at 24 h [8]: 0.031 mg/mL (≈ 61 µM); selectivity ratio [26]: 175; IC50 (TAMH): 17.2 µM; Activity (Plasmodium falciparum [24]): inactive; Ratio IC50 (Plasmodium falciparum [25]): 1.07
